Consider 38 variants from the RNAGym collection of RNA variant scans (doi:10.1126/science.aae0568).

B1: tRNA (parent)
chain: GUUCCGUUGGCGUAAUGGUAACGCGUCUCCCUCCUAAGGAGAAGACUGCGGGUUCGAGUCCCGUACGGAACG

Fewer inactive variants are shown than the library holds.

In the series the parent is B1. The experiment in a line: yeast fitness relative to wild type (ratio to wild type); higher = fitter; tRNA-Arg(CCU), competitive growth, 37 C, YPD. The method in brief: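 Amplicons of the tRNA-Arg(CCU) gene were sequenced, 100-nucleotide paired-end, from the start population and from each end population of a pooled yeast competition. The competition, in six parallel replicates, lasted 24 hours in YPD at 37°C. Fitness relative to wild type was calculated from changes in genotype frequencies. Genotypes had to have ≥ 100 starting reads, and estimates < 0.5 were set to 0.5.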
With GUUCCGUUGGCGUAUUGGUAACGCGUCUCCCAGCUAAGGAGAAGACUGCGGGAUCGAGUCCCGUACGGAACG [A15U U32A C33G U53A], the yeast fitness was at most 0.5.

Consider GUUCCGUUGGCGUAUUGGUAACGCGUCUCCCACCUAAGGAGAAGACUGCAAGUUCCAGUCGUGUACGGAACG [A15U U32A G50A G51A G56C C61G C62U], for which the yeast fitness is at most 0.5.

GUUCCGUUGGCGUAUUGGUAACGCGACUCCAUCCUAAGGAGAAGACUGCGGGUUCGAGUCCCGUACUGAACG [A15U U26A C31A G67U]: the yeast fitness was at most 0.5.

As for GUUCCGUUGGCGUAUUGGUAACGCGACUCCCUCCUAGGGAGAAGACUGCGGGUUCGAGUCCCGAACGGAACG [A15U U26A A37G U64A], the yeast fitness is at most 0.5.

As for GUUCCGUUGGCGUAUUGGUAACGCGUCUCCCUCCUAAGGAGAAGACUGCGGGUUCGAGUCCCGUACGCAACG [A15U G68C], the yeast fitness was 0.671.

As to GUUCCGUUGGCGUAUUGGUAACGCGUCUCCCUCCUAAGGAGAAGACUGCGGGUACGAGUCCCGUACGGAACG [A15U U54A], the yeast fitness amounted to 0.53.

Consider GUUCCGUUGGCGUAUGGGUAACGCGUCUCCCUCCUAAGGAGAAGACUGCGGGUUAGCGCCCCGUGCGGAACG [A15U U16G C55A A57C U59C A65G], for which the yeast fitness is at most 0.5.

On to GUUCCGUUGGCGUAUUGGUAACGCGUCACCCUCCUAAGGAGAAGACUGCGGGUUCGAGUCCCGUACGCAACG [A15U U28A G68C], for which the yeast fitness is at most 0.5.

For GUUCCGUUGGCGUAUUGGUAACGCGUCUCCCUCCUAAGGAGAAGACUGCGGGUUCGAGUCCCGCGCGGAACG [A15U U64C A65G], the yeast fitness was 0.528.

Take GUUCCGUUGGCGUAUUGGAAACGAGUCUCCCUCUUAAGGCGAAGACUGCGGGUUCGAGUCCCGUACGGAACG [A15U U19A C24A C34U A40C]: the yeast fitness was at most 0.5.

Consider GUUCCGUUGGCGUAUUGGUAACGCGUCUCCCUCCUAAGGAGAAGACUGCGGGGUCGAGUCCCGUACGGAACG [A15U U53G], for which the yeast fitness is 0.539.

In the case of GUUCCGUUGGCGUAUUGGUAACGCGUCUCCCUCCUAAGGAGAAGACUGCGGGCUCGAGUCCCGUACGGAACG [A15U U53C], the yeast fitness was 0.71.

Turning to GUUCCGUUGGCGUAUUGGUAACGCGUCUCCCUCCAAAGGAGAUGAUUGCGGGUUCGAGUCCCGUACGGAACG [A15U U35A A43U C46U], the yeast fitness turned out to be 0.695.

For the variant GUUCCGUUGGCGUAUUGGUAACGCGUCUCCCACCUAAGGAGAAAACUGCGGGUUCGAGUCCCGUCCGGAACG [A15U U32A G44A A65C], the yeast fitness is at most 0.5.

In the case of GUUCCGUUGGCGUAUUGGAGACGCGUCUCCCUCCUAAGGUGAUGACUGCGGGUUCGAGUCCCGUACGGAACG [A15U U19A A20G A40U A43U], the yeast fitness is 0.542.

On to GUUCCGUUGGCGUAUUGGUAACGCGUCUCCCUCCUAAGGAGAAGACUGCGGGAUCGAGUCCAGUACGGAACG [A15U U53A C62A], for which the yeast fitness was at most 0.5.

In the case of GUUCCGUUGGCGUAUUGGUAACGCGUCUCCCUCCUAAGGAGAAGACUGCGGGUUCGAGUCCCGAACGGAACG [A15U U64A], the yeast fitness was found to be 0.709.

Consider GUUCCGUUGGCGUAUAGGUACCGCGUCUCCCUGCUAAGGAGAAGACUGCGGGUUCGAGUCCCGUACGGAACG [A15U U16A A21C C33G], for which the yeast fitness came to 0.558.

GUUCCGUUGGCGUAUUGGUAACGCGACUGCCUCCUAAGGAGAAGACUGCAGGUUCGAGUCGCCUACGGAACG [A15U U26A C29G G50A C61G G63C]: the yeast fitness was 0.57.

For GUUCCGUUGGCGUAUUGGUAACGCGUCUCCCUCCAAAGGAGAAGACUGCCGGUUCGAGUCCCGUCCGGAACG [A15U U35A G50C A65C], the yeast fitness was at most 0.5.

For the variant GUUCCGUUGGCGUAUUGGUAACGCGUCUCCCGCCUAAGGAGAAAACUGCAGGUACGAGUCCCGUACGGAACG [A15U U32G G44A G50A U54A], the yeast fitness is at most 0.5.

In the case of GUUCCGUUGGCGUAUUGGUAACGCGACUCCCUCCUAAGGAGAAGACUGCGGGUUAGAGUCCCGUACGGACCG [A15U U26A C55A A70C], the yeast fitness was at most 0.5.

On to GUUCCGUUGGCGUAUUGGAGACGCGUCUCCCUCCUAAGGAAAAGACUGCGGGUUCGAGUGCCGUGCGGAACG [A15U U19A A20G G41A C60G A65G], for which the yeast fitness is at most 0.5.

Turning to GUUCCGUUGGCGUAUUGGUAACGCGUCCCCCUCCUAAGGAGAAGACUGCGGGUUCGAGUCCCGUACGGAACG [A15U U28C], the yeast fitness was 0.772.

In the case of GUUCCGUUGGCGUAUUGGCAACGCGUCUCCCUCCUAAGGAGAAGACCGCGGGUUCGAGUCCCGUGCGCAACG [A15U U19C U47C A65G G68C], the yeast fitness is at most 0.5.

Regarding GUUCCGUUGGCGUAUCGGUAACGCGUCUCCCUCCUAAGGAGAAGACUGCGGGUUCGAGUCCCGUACGGAACG [A15U U16C], the yeast fitness is 0.893.

On to GUUCCGUUGGCGUAUAGGUAACGCGUCUCCCUCCUAAGGAGAAGACUGCGGGUUCGAGUCCCGUACGGAACG [A15U U16A], for which the yeast fitness came out at 0.705.

Consider GUUCCGUUGGCGUAUAGGUAACGCGUGUCCCUCCUAAGGAGAAGACUGCGGGUUCGAGUCCCGUACGGAACG [A15U U16A C27G], for which the yeast fitness is 0.59.

As for GUUCCGUUGGCGUAUUGGUAACGCGUCUCCCUCCUAAGGAGAAGACGGCGGGUUCGCGUCCCGUACGGAACG [A15U U47G A57C], the yeast fitness was at most 0.5.

With GUUCCGUUGGCGUAUUGGUAACGCGUCUCCCUCCUAAGGAGAAGACAGCGGGUUCGAGUCCCAUACGGAACG [A15U U47A G63A], the yeast fitness was at most 0.5.

Consider GUUCCGUUGGCGUAUAGGUAAGGCGUCUCCCUCCUAAGGAGAAGACUGCGGGUUCGAGUUCCGUACGGAACG [A15U U16A C22G C60U], for which the yeast fitness was at most 0.5.

GUUCCGUUGGCGUAUAGAUAACGCGUCUCCCUCCUAAGGAGAAGACUGCGGGUUCGAGUUCCGUACGGAACG [A15U U16A G18A C60U]: the yeast fitness was at most 0.5.

GUUCCGUUGGCGUAUUGGAGACGCGUCUCCCUCCUAAGGUGAUGACUGCGGGUUCGAGUGCUGUACGGAACG [A15U U19A A20G A40U A43U C60G C62U]: the yeast fitness is 0.518.

As for GUUCCGUUGGCGUAUUGGUAACGCGUCUCCCUCCUAAGGAGAAGACUGCGGGUUCGAGCCCAGUACGGAACG [A15U U59C C62A], the yeast fitness was at most 0.5.

As to GUUCCGUUGGCGUAUUGGUAACGCGACUCCAUCCUAAGGAGAAGACUGCGGGUUCGAGUCCCGUACGGAACG [A15U U26A C31A], the yeast fitness is at most 0.5.

For the variant GUUCCGUUGGCGUAUUGGGAACGCGUAACCCUCCUAAGGAGAAGACUGCGGGUUCGAGUCCCGUACGGAACG [A15U U19G C27A U28A], the yeast fitness turned out to be 0.578.

Regarding GUUCCGUUGGCGUAUUGGAAACGCGUCUCCCUCCUAAGGACAAGACUGCGGGUUGGAGUCCCGUAGGGAACG [A15U U19A G41C C55G C66G], the yeast fitness is at most 0.5.

With GUUCCGUUGGCGUAUUGGUAACGCGUCUCCCUCCUAAGGAGAAGACAGCGGGUUCGUGUCCCGUACGGAACG [A15U U47A A57U], the yeast fitness was 0.719.
